From ChEMBL document CHEMBL2311331, “Selective and potent adenosine A3 receptor antagonists by methoxyaryl substitution on the N-(2,6-diarylpyrimidin-4-yl)acetamide scaffold” (Eur J Med Chem, 2013)

How the values were obtained:
[1] = biological target: T1, Adenosine receptor A2a (Homo sapiens, UniProt P29274); test: Displacement of [3H]4-(2-[7-Amino-2-(2-furyl) [1,2,4]triazolo[2,3-alpha] [1,3,5]triazin-5-ylamino]ethyl)phenol from human adenosine A2A receptor expressed in human HeLa cells; assay type: cell-based
[2] = biological target: T2, Adenosine receptor A2b (Homo sapiens, UniProt P29275); test: Displacement of [3H]DPCPX from human adenosine A2B receptor expressed in HEK-293 cells; assay type: cell-based, HEK293
T2 sequence (P29275 whole entry): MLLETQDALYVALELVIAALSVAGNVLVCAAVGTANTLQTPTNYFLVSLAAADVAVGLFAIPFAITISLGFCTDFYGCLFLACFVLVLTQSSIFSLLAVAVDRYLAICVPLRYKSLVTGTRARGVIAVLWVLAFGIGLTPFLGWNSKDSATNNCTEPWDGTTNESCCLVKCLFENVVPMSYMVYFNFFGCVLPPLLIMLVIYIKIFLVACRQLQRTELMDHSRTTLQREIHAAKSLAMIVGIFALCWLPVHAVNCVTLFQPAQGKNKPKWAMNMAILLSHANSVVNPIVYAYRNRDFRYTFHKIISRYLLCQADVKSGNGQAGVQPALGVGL

[3] = biological target: T3, Adenosine receptor A1 (Homo sapiens) (UniProt P30542); test: Displacement of [3H]DPCPX from human adenosine A1 receptor expressed in CHO cells at 1 uM; assay type: cell-based
T3 sequence (whole entry): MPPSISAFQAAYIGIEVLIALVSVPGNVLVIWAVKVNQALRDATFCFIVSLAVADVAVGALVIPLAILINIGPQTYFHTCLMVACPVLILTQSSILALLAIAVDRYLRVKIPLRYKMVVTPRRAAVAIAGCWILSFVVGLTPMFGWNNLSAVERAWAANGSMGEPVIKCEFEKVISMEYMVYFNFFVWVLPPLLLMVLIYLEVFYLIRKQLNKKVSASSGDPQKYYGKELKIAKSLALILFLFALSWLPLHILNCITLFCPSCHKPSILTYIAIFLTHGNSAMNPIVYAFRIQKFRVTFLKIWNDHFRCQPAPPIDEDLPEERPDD
How it was run: (§1)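 Specific radioligand binding measured in the presence of a single test concentration, 1 µM, at each receptor/cell system (A1 CHO with [3H]DPCPX; A2A HeLa with triazolotriazine phenol tracer; A2B HEK-293 with [3H]DPCPX; A3 HeLa with [3H]NECA). Reported as percent displacement of specific binding, n = 2.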

[4] = biological target: T4, Adenosine receptor A3 (Homo sapiens, UniProt P0DMS8); test: Displacement of [3H]NECA from human adenosine A3 receptor expressed in human HeLa cells; assay type: cell-based
T4 sequence (P0DMS8 whole entry): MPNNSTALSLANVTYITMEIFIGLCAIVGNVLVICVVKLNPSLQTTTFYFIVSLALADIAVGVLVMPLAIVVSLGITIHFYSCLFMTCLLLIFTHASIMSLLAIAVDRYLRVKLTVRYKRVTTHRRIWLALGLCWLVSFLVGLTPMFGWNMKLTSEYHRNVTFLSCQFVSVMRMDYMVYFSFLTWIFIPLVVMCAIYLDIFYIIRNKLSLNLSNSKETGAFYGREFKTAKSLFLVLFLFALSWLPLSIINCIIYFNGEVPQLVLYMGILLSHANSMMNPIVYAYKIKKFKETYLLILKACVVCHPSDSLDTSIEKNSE

[5] = biological target: T1, Adenosine receptor A2a; test: Displacement of [3H]4-(2-[7-Amino-2-(2-furyl) [1,2,4]triazolo[2,3-alpha] [1,3,5]triazin-5-ylamino]ethyl)phenol from human adenosine A2A receptor expressed in human HeLa cells at 1 uM; assay type: cell-based; how it was run: as §1
[6] = biological target: T5, Adenosine receptor A2b (Homo sapiens) (UniProt P29275); test: Displacement of [3H]DPCPX from human adenosine A2B receptor expressed in HEK-293 cells at 1 uM; assay type: cell-based; conditions: HEK293; how it was run: as §1
T5 sequence (whole entry): T2 sequence (P29275 whole entry)

[7] = biological target: T6, Adenosine receptor A1 (Homo sapiens, UniProt P30542); test: Displacement of [3H]DPCPX from human adenosine A1 receptor expressed in CHO cells; assay type: cell-based
T6 sequence (P30542 whole entry): T3 sequence (whole entry)

[8] = biological target: T7, Adenosine receptor A3 (Homo sapiens) (UniProt P0DMS8); test: Displacement of [3H]NECA from human adenosine A3 receptor expressed in human HeLa cells at 1 uM; assay type: cell-based; how it was run: as §1
T7 sequence (whole entry): T4 sequence (P0DMS8 whole entry)

T1 sequence (P29274 whole entry): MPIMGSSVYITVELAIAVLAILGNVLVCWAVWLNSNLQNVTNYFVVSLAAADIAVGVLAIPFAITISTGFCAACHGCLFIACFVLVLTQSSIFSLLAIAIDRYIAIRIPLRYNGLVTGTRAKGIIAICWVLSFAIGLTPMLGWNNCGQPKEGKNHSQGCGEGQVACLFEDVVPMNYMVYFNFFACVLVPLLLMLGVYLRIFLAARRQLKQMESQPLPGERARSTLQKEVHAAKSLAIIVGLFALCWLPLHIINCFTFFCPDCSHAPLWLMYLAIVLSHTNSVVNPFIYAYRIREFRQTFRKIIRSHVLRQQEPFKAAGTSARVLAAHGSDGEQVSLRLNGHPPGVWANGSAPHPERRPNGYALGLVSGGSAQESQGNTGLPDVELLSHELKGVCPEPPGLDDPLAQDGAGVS

Ki [1] [nM] | Ki [2] [nM] | inhibition [3] [%] | Ki [4] [nM] | inhibition [5] [%] | inhibition [6] [%] | Ki [7] [nM] | inhibition [8] [%] | Structure (SMILES)
375 | 494 | 10 | 42.4 |  |  |  |  | COc1cccc(-c2cc(NC(C)=O)nc(-c3cccc(OC)c3OC)n2)c1OC
 |  | 4 | 6.3 | 17 | 1 |  |  | COc1ccc(OC)c(-c2cc(NC(C)=O)nc(-c3cc(OC)ccc3OC)n2)c1
 |  | 8 | 389 | 1 | 4 |  |  | CC(=O)Nc1cc(-c2ccc(OC(F)(F)F)cc2)nc(-c2ccc(OC(F)(F)F)cc2)n1
 |  | 14 | 26.1 | 1 | 1 |  |  | COc1cc(-c2cc(NC(C)=O)nc(-c3cc(OC)c(OC)c(OC)c3)n2)cc(OC)c1OC
 |  |  |  |  | 22 |  |  | CC(=O)Nc1cc(-c2ccccc2)nc(-c2ccccc2)n1
49.4 | 67.5 |  | 2.8 |  |  | 22.6 |  | COc1cccc(-c2cc(NC(C)=O)nc(-c3cccc(OC)c3)n2)c1
 |  | 3 |  | 10 | 7 |  |  | COc1ccc(-c2cc(NC(C)=O)nc(-c3ccc(OC)cc3OC)n2)c(OC)c1
 |  | 4 |  | 1 | 3 |  | 4 | COc1cccc(OC)c1-c1cc(NC(C)=O)nc(-c2c(OC)cccc2OC)n1
 |  | 12 | 40.2 | 2 | 1 |  |  | CCOc1ccc(-c2cc(NC(C)=O)nc(-c3ccc(OCC)cc3)n2)cc1
 |  | 10 | 5.2 | 5 | 2 |  |  | COc1ccc(-c2cc(NC(C)=O)nc(-c3ccc(OC)c(OC)c3)n2)cc1OC
 |  |  |  |  | 6 | 17 |  | CC(=O)Nc1cc(-c2ccc3c(c2)OCO3)nc(-c2ccc3c(c2)OCO3)n1
 |  | 15 | 55 | 3 | 1 |  |  | COc1cc(OC)cc(-c2cc(NC(C)=O)nc(-c3cc(OC)cc(OC)c3)n2)c1
 |  | 16 | 513 | 13 | 2 |  |  | COc1ccc(/C=C/c2cc(NC(C)=O)nc(/C=C/c3ccc(OC)cc3)n2)cc1
 |  | 4 |  | 15 | 7 |  |  | COc1ccccc1-c1cc(NC(C)=O)nc(-c2ccccc2OC)n1

Structure (SMILES) | Ki [1] [nM] | Ki [2] [nM] | inhibition [3] [%] | Ki [4] [nM] | inhibition [5] [%] | inhibition [6] [%] | Ki [7] [nM] | inhibition [8] [%]
COc1ccc(-c2cc(NC(C)=O)nc(-c3ccc(OC)cc3)n2)cc1 |  |  | 2 |  | 4 | 2 |  | 
